Experiment [1] is described as follows: (§1) Minimum inhibitory concentration against Staphylococcus aureus A5(inoculum, 10e5 cfu per spot). The class given is functional. The method in brief:
(§2)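 MIC in µg/mL, determined in Jewell and Permain growth medium with spot inoculation at 10^5 cfu per spot.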

Experiment [2] concerns Enterobacter cloacae. The experiment in a line: Minimum inhibitory concentration against Enterobacter cloacae A13(inoculum, 10e5 cfu per spot). The class given is functional. The conditions noted are these: in the assay text read “10e2 cfu per spot” for “10e5 cfu per spot”.
In experiment [3] the test system is Staphylococcus aureus. In words: Minimum inhibitory concentration against Staphylococcus aureus A6 (inoculum, 10e5 cfu per spot). The class given is functional. The method in brief:
as §2

Experiment [4] concerns Pseudomonas aeruginosa. The experiment in a line: Minimum inhibitory concentration against Pseudomonas aeruginosa A21 (inoculum, 10e5 cfu per spot). The class given is functional. The method in brief: as §2
The test system of experiment [5] is Serratia marcescens. The experiment in a line: Minimum inhibitory concentration against Serratia marcescens A16 (inoculum, 10e5 cfu per spot). The format is functional. Put shortly: as §2
The test system of experiment [6] is Proteus mirabilis. The experiment in a line: Minimum inhibitory concentration against Proteus mirabilis A18 (inoculum, 10e5 cfu per spot). The format is functional. Put shortly:
as §2

The next experiment deals with Streptococcus pyogenes. The experiment in a line: Minimum inhibitory concentration against Streptococcus pyogenes (inoculum, 10e5 cfu per spot) A1. The class given is functional. Put shortly:
as §2

Experiment [7] has as its system Escherichia coli. The experiment in a line: Minimum inhibitory concentration against Escherichia coli A8 (inoculum, 10e5 cfu per spot). The format is functional. Put shortly: as §2
Experiment [8] deals with Staphylococcus aureus. The description is as §1. The format is functional. The conditions noted are these: in the assay text read “10e2 cfu per spot” for “10e5 cfu per spot”.
For experiment [9], the system named is Enterobacter cloacae. In words: Minimum inhibitory concentration against Enterobacter cloacae A13(inoculum, 10e2 cfu per spot).
Experiment [10] has as its system Escherichia coli. In words: Minimum inhibitory concentration against Escherichia coli DCO (inoculum, 10e4 cfu per spot). The format is functional. Put shortly:
(§3)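 MIC in µg/mL, determined in Jewell and Permain growth medium with spot inoculation at 10^4 cfu per spot. P99 is described as a constitutive type I lactamase producer.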

Experiment [11] deals with Escherichia coli. In words: Minimum inhibitory concentration against Escherichia coli A8(inoculum, 10e5 cfu per spot). Parentheses value indicate inoculum, 10e2 cfu per spot. The class given is functional. Put shortly: (§4)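 MIC in µg/mL in Jewell and Permain growth medium. Each strain was spot-inoculated at 10^5 cfu per spot; the bracketed values come from a 10^2 cfu per spot inoculum.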

Experiment [12] relates to Staphylococcus aureus. The experiment in a line: Minimum inhibitory concentration against Staphylococcus aureus A4(inoculum, 10e5 cfu per spot). Parentheses value indicate inoculum, 10e2 cfu per spot. The class given is functional. Put shortly:
as §4

The subject of experiment [13] is Escherichia coli. The experiment in a line: Minimum inhibitory concentration against Escherichia coli DC2 (inoculum, 10e4 cfu per spot). The class given is functional. Put shortly:
as §3

For experiment [14], the system named is Escherichia coli. The experiment in a line: Minimum inhibitory concentration against Escherichia coli X4 (inoculum, 10e4 cfu per spot).
Experiment [15] has as its system Klebsiella aerogenes. The experiment in a line: Minimum inhibitory concentration against Klebsiella aerogenes X5L (inoculum, 10e4 cfu per spot). The format is functional. The method in brief: as §3
The subject of experiment [16] is Proteus mirabilis. The experiment in a line: Minimum inhibitory concentration against Proteus mirabilis A18(inoculum, 10e5 cfu per spot). Parentheses value indicate inoculum, 10e2 cfu per spot. The format is functional. Put shortly:
as §4

Experiment [17] concerns Klebsiella pneumoniae. In words: Minimum inhibitory concentration against Klebsiella pneumoniae A24(inoculum, 10e5 cfu per spot). Parentheses value indicate inoculum, 10e2 cfu per spot. The class given is functional. Put shortly:
as §4

Experiment [18] relates to Staphylococcus aureus. In words: Minimum inhibitory concentration against Staphylococcus aureus A6(inoculum, 10e5 cfu per spot). Parentheses value indicate inoculum, 10e2 cfu per spot. The format is functional. The method in brief:
as §4

The test system of experiment [19] is Enterobacter cloacae. The experiment in a line: Minimum inhibitory concentration against Enterobacter cloacae P99 (inoculum, 10e4 cfu per spot)(type I lactamase producer). The class given is functional. Put shortly:
as §3

In experiment [20] the test system is Enterobacter cloacae. In words: Minimum inhibitory concentration against Enterobacter cloacae P99 (inoculum, 10e4 cfu per spot). The class given is functional. The method in brief: as §3
For experiment [21], the system named is Escherichia coli. The experiment in a line: Minimum inhibitory concentration against Escherichia coli TEM X3 (inoculum, 10e4 cfu per spot)(TEM I type lactamase producer).
Experiment [22] concerns Proteus vulgaris. The experiment in a line: Minimum inhibitory concentration against Proteus vulgaris Pv9(inoculum, 10e5 cfu per spot). Parentheses value indicate inoculum, 10e2 cfu per spot.
In experiment [23] the test system is Pseudomonas aeruginosa. In words: Minimum inhibitory concentration against Pseudomonas aeruginosa A21(inoculum, 10e5 cfu per spot). Parentheses value indicate inoculum, 10e2 cfu per spot. The class given is functional. The method in brief:
as §4

Experiment [24] concerns Klebsiella aerogenes. In words: Minimum inhibitory concentration against Klebsiella aerogenes X6 (inoculum, 10e4 cfu per spot). The format is functional. Put shortly: as §3
The test system of experiment [25] is Serratia marcescens. In words: Minimum inhibitory concentration against Serratia marcescens A16(inoculum, 10e5 cfu per spot). Parentheses value indicate inoculum, 10e2 cfu per spot. The class given is functional. The method in brief: as §4
In experiment [26] the test system is Enterobacter cloacae. The experiment in a line: Minimum inhibitory concentration against Enterobacter cloacae A13(inoculum, 10e5 cfu per spot). Parentheses value indicate inoculum, 10e2 cfu per spot. The class given is functional. Put shortly: as §4
Experiment [27] concerns Proteus mirabilis. In words: Minimum inhibitory concentration against Proteus mirabilis A18(inoculum, 10e5 cfu per spot). The format is functional. Put shortly: as §2
Experiment [28] concerns Proteus vulgaris. The experiment in a line: Minimum inhibitory concentration against Proteus vulgaris Pv9 (inoculum, 10e5 cfu per spot).
Experiment [29] deals with Klebsiella pneumoniae. The experiment in a line: Minimum inhibitory concentration against Klebsiella pneumoniae A24 (inoculum, 10e5 cfu per spot). The class given is functional. The method in brief:
as §2

The test system of experiment [30] is Enterobacter cloacae. The experiment in a line: Minimum inhibitory concentration against Enterobacter cloacae A13 (inoculum, 10e5 cfu per spot). The format is functional. Put shortly: as §2
In experiment [31] the test system is Staphylococcus aureus. The experiment in a line: Minimum inhibitory concentration against Staphylococcus aureus A4 (inoculum, 10e5 cfu per spot). The class given is functional. Put shortly: as §2
Experiment [32] relates to Staphylococcus aureus. The experiment is described as §1. The class given is functional. The method in brief: as §2

Drawing on ChEMBL document CHEMBL1125626, “Synthesis and structure-activity relationship of new cephalosporins with amino heterocycles at C-7. Dependence of the antibacterial spectrum and beta-lactamase stability on the pKa of the C-7 heterocycle” (1991), this text covers MIC for six molecules.

In brackets after ≈: the same amount, converted by molar mass.

In general, MIC refers to the lowest concentration that inhibits growth of the organism. On to `CC1=C(C(=O)OC(c2ccccc2)c2ccccc2)N2C(=O)[C@@H](Nc3nc4ccccc4[nH]3)C2SC1` (some centres not stated), for which the MIC in experiment [1] was 8 µg/mL (≈ 16.1 µM); against Enterobacter cloacae [2], 8 µg/mL (≈ 16.1 µM); in the experiment with Staphylococcus aureus [3], 40 µg/mL (≈ 80.5 µM); against Pseudomonas aeruginosa [4], over 1000 µg/mL; in the experiment on Serratia marcescens [5] it was 200 µg/mL (≈ 403 µM); against Proteus mirabilis [6], 8 µg/mL (≈ 16.1 µM). Besides, the figures for the MIC with Streptococcus pyogenes and in the experiment on Escherichia coli [7] were 40 µg/mL (≈ 80.5 µM) and 8 µg/mL (≈ 16.1 µM), respectively.
Consider `CC1=C(C(=O)OC(c2ccccc2)c2ccccc2)N2C(=O)[C@@H](Nc3nc4ccccc4o3)C2SC1` (some centres not stated), for which the MIC in the experiment with Staphylococcus aureus [3] is 8 µg/mL (≈ 16.1 µM); in the experiment with Pseudomonas aeruginosa [4] it was over 1000 µg/mL; with Serratia marcescens [5], over 1000 µg/mL; against Staphylococcus aureus [8] it was 8 µg/mL (≈ 16.1 µM); with Proteus mirabilis [6], 1000 µg/mL (≈ 2010 µM); against Streptococcus pyogenes, 200 µg/mL (≈ 402 µM). The MIC was over 1000 µg/mL in the experiment on Escherichia coli [7] and 1000 µg/mL (≈ 2010 µM) with Enterobacter cloacae [9].
Turning to `CC1=C(C(=O)OC(c2ccccc2)c2ccccc2)N2C(=O)[C@@H](NC3=NC4CC4N3)C2SC1` (some centres not stated), the MIC is 1 µg/mL (≈ 2.17 µM) in the experiment on Escherichia coli [10]; 2 µg/mL (≈ 4.34 µM) in the experiment on Escherichia coli [11]; over 256 µg/mL in the experiment with Staphylococcus aureus [12]; 0.5 µg/mL (≈ 1.09 µM) with Escherichia coli [13]; 1 µg/mL (≈ 2.17 µM) against Escherichia coli [14]; 2 µg/mL (≈ 4.34 µM) with Klebsiella aerogenes [15]. The MIC is over 256 µg/mL in the experiment on Proteus mirabilis [16]; 128 µg/mL (≈ 278 µM) with Streptococcus pyogenes; 1 µg/mL (≈ 2.17 µM) in the experiment on Klebsiella pneumoniae [17]; over 256 µg/mL with Staphylococcus aureus [18]; 2 µg/mL (≈ 4.34 µM) with Enterobacter cloacae [19]; 1 µg/mL (≈ 2.17 µM) with Enterobacter cloacae [20]. Moreover, the MIC against Escherichia coli [21] is 1 µg/mL (≈ 2.17 µM); in the experiment with Proteus vulgaris [22] it was over 256 µg/mL; with Pseudomonas aeruginosa [23] it was 256 µg/mL (≈ 556 µM); in the experiment on Klebsiella aerogenes [24] it was 2 µg/mL (≈ 4.34 µM); in the experiment on Serratia marcescens [25], 4 µg/mL (≈ 8.69 µM); in the experiment with Enterobacter cloacae [26] it was 4 µg/mL (≈ 8.69 µM).
Turning to `CC(=O)OCC1=C(C(=O)OC(c2ccccc2)c2ccccc2)N2C(=O)[C@@H](Nc3nc4cc(C)ccc4[nH]3)C2SC1` (some centres not stated), the MIC came out at 4 µg/mL (≈ 7.03 µM) in the experiment on Proteus mirabilis [27]; 1 µg/mL (≈ 1.76 µM) against Escherichia coli [10]; 0.06 µg/mL (≈ 0.106 µM) in the experiment with Escherichia coli [13]; 1 µg/mL (≈ 1.76 µM) in the experiment on Escherichia coli [14]; 128 µg/mL (≈ 225 µM) against Klebsiella aerogenes [15]; 256 µg/mL (≈ 450 µM) against Proteus vulgaris [28]. Besides, the MIC with Staphylococcus aureus [3] is 2 µg/mL (≈ 3.52 µM); in the experiment with Pseudomonas aeruginosa [4] it was over 256 µg/mL; in the experiment with Serratia marcescens [5], 128 µg/mL (≈ 225 µM); in the experiment on Streptococcus pyogenes, 1 µg/mL (≈ 1.76 µM); in the experiment on Klebsiella pneumoniae [29], 4 µg/mL (≈ 7.03 µM); against Enterobacter cloacae [30] it was 256 µg/mL (≈ 450 µM). Further, the MIC against Escherichia coli [7] is 2 µg/mL (≈ 3.52 µM); in the experiment on Enterobacter cloacae [19] it was 256 µg/mL (≈ 450 µM); in the experiment with Staphylococcus aureus [31], 16 µg/mL (≈ 28.1 µM); with Enterobacter cloacae [20], 2 µg/mL (≈ 3.52 µM); in the experiment with Escherichia coli [21], 4 µg/mL (≈ 7.03 µM); against Klebsiella aerogenes [24] it was 4 µg/mL (≈ 7.03 µM).
Consider `CC1=C(C(=O)OC(c2ccccc2)c2ccccc2)N2C(=O)[C@@H](Nc3nc4ccccc4s3)C2SC1` (some centres not stated), for which the MIC was 1 µg/mL (≈ 1.95 µM) against Staphylococcus aureus [32]; over 1000 µg/mL against Pseudomonas aeruginosa [4]; over 1000 µg/mL in the experiment on Serratia marcescens [5]; 1000 µg/mL (≈ 1950 µM) in the experiment on Proteus mirabilis [6]; 40 µg/mL (≈ 77.9 µM) in the experiment with Streptococcus pyogenes; over 1000 µg/mL in the experiment with Escherichia coli [7]. This molecule also displayed an MIC against Enterobacter cloacae [9] of over 1000 µg/mL.
For `CC(=O)OCC1=C(C(=O)OC(c2ccccc2)c2ccccc2)N2C(=O)[C@@H](Nc3nc4ccccc4s3)C2SC1` (some centres not stated), the MIC was 200 µg/mL (≈ 350 µM) in the experiment on Enterobacter cloacae [2]; 0.5 µg/mL (≈ 0.875 µM) with Staphylococcus aureus [3]; over 1000 µg/mL against Pseudomonas aeruginosa [4]; 1000 µg/mL (≈ 1750 µM) against Serratia marcescens [5]; 0.5 µg/mL (≈ 0.875 µM) against Staphylococcus aureus [8]; 200 µg/mL (≈ 350 µM) with Proteus mirabilis [6]. For the same molecule, the minimum inhibitory concentration (MIC) against Streptococcus pyogenes came out at 1 µg/mL (≈ 1.75 µM); against Escherichia coli [7], 200 µg/mL (≈ 350 µM).
